# Screening data: PubChem BioAssay, Broad Institute
# INS-1E ATP HTS = protection of INS-1E cells from cytokine death, primary screen, ATP luminescence, single point; hit rate 0.1% among 20,000; protection from cytokine-induced ATP loss, % at 10 µM; INS-1E cytokine-induced death, 48 h; normalised: neutral wells 0, positive control 100;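 active = mean replicate protection from cytokine-induced ATP loss at least 50% and at least 75% of replicates each reaching 50%; inconclusive = meets only one of the two criteria, mean or replicate share; inactive = fails both the mean and replicate share criteria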
#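 Test system: INS-1E rat cells | Quantity: 8000 cells per well | Medium: Phenol-red-free RPMI with 5% fetal bovine serum | Reagent: Cytokine cocktail of IFN-γ, TNF-α and IL-1β | Doses: One compound concentration, pin transfer | Timing: 48 h co-treatment, 10 min post-lysis read | Technique: Luminescent ATP assay (CellTiter-Glo)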
# A1 apoptosis 2 = A1 inhibitors via caspase activation, primary screen, cell-based, luminescence, HTS, two replicates. MEF A1-2A-BIM cells, caspase-Glo luminescence, 3 h; percent of clofoctol response, DMSO zero. caspase activation, % (no concentration beside the values). 24,000 tested, under 10 active; in the data active = caspase activation above about 5.9%; inconclusive = no clear call, values can overlap the other calls; inactive = below about 2.2%
#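 Test system – A1-2A-BIM-expressing MEF cells · Input – 2500 cells/well · Medium – RPMI-1640 growth medium with 10% FBS · Compound dosing – 50 nL pinned compound · Timing – 3 h compound exposure at 37 °C · Technique – Caspase-Glo luminescence (DEVD substrate) · Evaluation – Caspase-3/7 activity from luminescence increase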
# T cruzi HTS = inhibitors of intracellular Trypanosoma cruzi, primary screen, cell-based, plate reader, single point, set 2 | intracellular Trypanosoma cruzi in host cells | hit rate 4.9% among 22,000 | activity score (inhibition), % at 5.01 µM; in the data active = activity score above about 55%; inconclusive = no clear call, values can overlap the other calls;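 note: parasites and compound incubated about four days before reading; 0% = median of neutral control wells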
# * = called active by the depositor; ? = inconclusive; · = no result given. Many of the other results were omitted from the sample, so hits are more common in it than they were.
SMILES,INS-1E ATP HTS,A1 apoptosis 2,T cruzi HTS
CNC[C@H]1OCCCC[C@H](C)Oc2ccc(NS(=O)(=O)c3ccc(C)cc3)cc2C(=O)N([C@@H](C)CO)C[C@H]1C,·,1,·
C[C@H](CO)N1C[C@H](C)[C@H](CN(C)Cc2ccc(C(=O)Nc3ccccc3N)cc2)Oc2c(NC(=O)c3ccncc3)cccc2C1=O,-4,2,-27
COc1ccc([Si](C)(C)[C@@H]2[C@@H](CCn3cc(CCO)nn3)O[C@]3(C(=O)N(c4ccccc4)c4ccccc43)[C@H]2C)cc1,·,12*,·
C[C@@H]1CN([C@H](C)CO)C(=O)c2cc(NC(=O)Nc3ccc(C(F)(F)F)cc3)ccc2O[C@@H]1CN(C)Cc1ccc(C(F)(F)F)cc1,-27,·,25
CCO[C@@H]1OC(C(=O)N2CCN(Cc3ccccc3)CC2)=C[C@H](C2CCCCC2)[C@H]1CCCO,·,0,·
C[C@H](CO)N1C[C@H](C)[C@@H](CN(C)Cc2ccc3c(c2)OCO3)Oc2ccc(NC(=O)c3ccncc3)cc2CC1=O,·,1,·
C[C@@H]1CN([C@H](C)CO)C(=O)Cc2cc(NC(=O)Nc3ccc(C(F)(F)F)cc3)ccc2O[C@H]1CN(C)CC1CC1,-11,0,8
C[C@@H]1CN([C@H](C)CO)C(=O)c2cccc(NC(=O)Nc3ccc4c(c3)OCO4)c2O[C@H]1CN(C)Cc1ccc(Oc2ccccc2)cc1,-10,-2,31
C[C@H](CO)N1C[C@H](C)[C@@H](CN(C)Cc2ccc(Oc3ccccc3)cc2)Oc2c(NC(=O)Nc3ccc(F)cc3)cccc2C1=O,-36,1,59*
Cc1noc(C)c1S(=O)(=O)Nc1ccc2c(c1)CC(=O)N([C@@H](C)CO)C[C@@H](C)[C@H](CN(C)Cc1ccc(Cl)c(Cl)c1)O2,·,-1,·
C[C@@H]1CN([C@H](C)CO)C(=O)Cc2cc(NS(=O)(=O)c3cccs3)ccc2O[C@@H]1CN(C)Cc1ccc(C(=O)Nc2ccccc2N)cc1,-7,1,42
C[C@H]1CN([C@@H](C)CO)C(=O)c2cccc(NS(=O)(=O)c3ccccc3)c2O[C@H]1CN(C)CC1CC1,0,-1,-3
C[C@H](CO)N1C[C@H](C)[C@@H](CN(C)Cc2ccc(-c3ccccc3)cc2)Oc2c(NC(=O)c3ccc(-c4nccs4)cc3)cccc2C1=O,-29,·,81*
C[C@H](CO)N1C[C@H](C)[C@H](CN(C)S(=O)(=O)c2cccc(F)c2)Oc2ncc(C#Cc3ccccc3)cc2C1=O,·,0,51
C[C@@H]1CN([C@@H](C)CO)C(=O)c2cc(NC(=O)c3ccccc3)ccc2O[C@@H](C)CCCCO[C@H]1CN(C)S(=O)(=O)c1ccccc1,·,-1,·
C[C@@H]1CN([C@H](C)CO)C(=O)CCCn2cc(nn2)CO[C@H]1CN(C)C(=O)Nc1ccc(C(F)(F)F)cc1,5,-1,-18
Cc1noc(C)c1S(=O)(=O)Nc1ccc2c(c1)CC(=O)N([C@H](C)CO)C[C@@H](C)[C@@H](CN(C)Cc1ccc(C(=O)Nc3ccccc3N)cc1)O2,-2,0,69*
C[C@@H]1CCCCO[C@H](CN(C)Cc2ccc(Cl)c(Cl)c2)[C@@H](C)CN([C@@H](C)CO)C(=O)c2cc(NS(=O)(=O)c3ccc(Cl)cc3)ccc2O1,·,1,·
C[C@H](CO)N1C[C@H](C)[C@@H](CN(C)Cc2ccc(Cl)c(Cl)c2)Oc2c(NC(=O)Nc3ccc(F)cc3)cccc2C1=O,-23,0,18
Cc1noc(C)c1S(=O)(=O)Nc1cccc2c1O[C@@H](CN(C)S(=O)(=O)c1ccccc1)[C@@H](C)CN([C@H](C)CO)C2=O,10,-1,-19
C[C@@H]1CN([C@H](C)CO)C(=O)c2cccc(NC(=O)c3ccncc3)c2O[C@@H]1CN(C)Cc1ccncc1,12,0,-22
Cc1cc(C(=O)Nc2cccc3c2O[C@H](CN(C)Cc2ccc(C(=O)Nc4ccccc4N)cc2)[C@H](C)CN([C@@H](C)CO)C3=O)n(C)n1,60*,·,28
C[C@@H]1CN([C@@H](C)CO)C(=O)c2cccc(NC(=O)CCCCCC(=O)Nc3ccccc3N)c2O[C@H]1CN(C)Cc1ccc(-c2ccccc2)cc1,·,-1,·
C[C@@H]1CN([C@@H](C)CO)C(=O)c2cccc(NC(=O)Nc3ccc4c(c3)OCO4)c2O[C@H]1CN(C)S(C)(=O)=O,9,0,7
C[C@@H]1CN([C@@H](C)CO)C(=O)c2cccc(NC(=O)c3ccc(-c4nccs4)cc3)c2O[C@H]1CN(C)C(=O)Nc1ccc(C(F)(F)F)cc1,1,·,68*
SMILES,INS-1E ATP HTS,A1 apoptosis 2,T cruzi HTS
C[C@@H]1CN([C@H](C)CO)C(=O)Cc2cc(NC(=O)c3ccncc3)ccc2O[C@@H]1CN(C)Cc1ccc(Oc2ccccc2)cc1,-32,0,8
C[C@H]1CN([C@@H](C)CO)C(=O)Cc2cc(NC(=O)CCCN(C)C)ccc2O[C@@H]1CN(C)S(=O)(=O)c1cccs1,·,0,·
C[C@H](CO)N1C[C@H](C)[C@@H](CN(C)Cc2ccc3c(c2)OCO3)OCCCC[C@H](C)Oc2ccc(NC(=O)c3ccccc3)cc2C1=O,·,1,·
C[C@@H]1CN([C@H](C)CO)C(=O)c2cc(NC(=O)Nc3ccccc3)ccc2O[C@@H]1CN(C)Cc1ccc(C(F)(F)F)cc1,·,·,-5
Cc1noc(C)c1S(=O)(=O)Nc1ccc2c(c1)C(=O)N([C@H](C)CO)C[C@H](C)[C@H](CN(C)Cc1ccc(Cl)c(Cl)c1)O2,-15,0,?
Cc1noc(C)c1NC(=O)Nc1cccc2c1O[C@H](CN(C)C(=O)Nc1c(C)noc1C)[C@@H](C)CN([C@H](C)CO)C2=O,6,0,-17
O=C(CCCCCCC(=O)N/N=C/c1ccccc1)NO,·,0,·
C[C@@H]1CN([C@H](C)CO)C(=O)Cc2cc(NC(=O)Cc3ccccc3)ccc2O[C@H]1CN(C)Cc1ccc(C(F)(F)F)cc1,-5,-2,70*
Cc1ccc(S(=O)(=O)N(C)C[C@H]2OCCCC[C@@H](C)Oc3ccc(NC(=O)Nc4ccc(C(F)(F)F)cc4)cc3C(=O)N([C@H](C)CO)C[C@@H]2C)cc1,-61,·,64*
COc1ccc(S(=O)(=O)N(C)C[C@@H]2Oc3c(cccc3N(C)C)C(=O)N([C@H](C)CO)C[C@H]2C)cc1,10,·,2
C[C@H]1CN([C@@H](C)CO)C(=O)c2cccc(NC(=O)Nc3ccc(C(F)(F)F)cc3)c2O[C@H]1CN(C)Cc1ccc(Oc2ccccc2)cc1,-77,-2,69*
C[C@@H]1CN([C@@H](C)CO)C(=O)c2cc(NC(=O)Nc3ccc(F)cc3)ccc2O[C@@H]1CN(C)S(C)(=O)=O,9,·,6
C[C@H]1CN([C@@H](C)CO)C(=O)c2cccc(NC(=O)Nc3cccc4ccccc34)c2O[C@H]1CN(C)Cc1ccc2c(c1)OCO2,-16,-1,65*
